Measurements from paper PMC5694347 (Clinical cancer research : an official journal of the …, 2015).

Tests used:
[1] = system: NQO1; assay: Whole blood reverse-transcriptase-PCR of NRF-2-regulated genes; type: in vivo, human; settings: approximate
Method in brief: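 Whole blood was collected in PAXgene tubes at screening, at baseline and during cycle 1. Schedule A: day 1 at 4 and 8 h, day 2 pre-dose, day 5. Schedule B: days 1 and 11 at 4, 8 and 23 h, pre-dose days 4 and 11, day 15. Eight genes were assayed by RT-PCR, with ΔCt against four housekeeping genes (18S, B2M, RPLP0, UBC). Percent change = (2^−(post ΔCt − baseline ΔCt) − 1) × 100. Undetermined Ct was set to 40.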

[2] = system: patients with relapsed and/or refractory lymphoma or MM; assay: Phase I dose escalation: MTD and DLT determination; type: in vivo

Which “NQO1 expression in whole blood, maximal change from baseline” value ([1]; doses of 25–83 mg/m^2, cycle 1 day 1) does the source give for NS(=O)(=O)OC[C@@H]1C[C@@H](n2ccc3c(N[C@H]4CCc5ccccc54)ncnc32)C[C@@H]1O [pevonedistat] here?
Its value is 250% to 400%.

What about the “NQO1 expression in whole blood, maximal change from baseline” value ([1]; doses of 110–261 mg/m^2, cycle 1 day 1) of the same molecule?
The value was 700% to 800%.

And the “DLTs at 261 mg/m^2” value ([2]; in vivo)?
The value was “no DLTs were observed”.

And the “Maximum tolerated dose (MTD)” value ([2]; schedule A: IV days 1, 2, 8, 9 of 21-day cycles)?
The value was 110 mg/m^2.
